Assay outcomes from PubChem.
M1 ag parental: counter-screen for M1 agonists: effect in parental CHO-K1 cells. Fluo-8 calcium fluorescence; scaled to maximal ATP response, vehicle zero. activation, % at 3 µM. actives 0.48% (n = 360,000). AID 602248, 2012; in the data active = activation above about 15%;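 note: untransfected CHO-K1 host cells lacking M1 receptor as counterscreen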
zfTRPN1 agonist: zebrafish TRPN1 channel agonists, primary screen, cell-based, HEK293, calcium fluorescence; activation, % at 3 µM; transient receptor potential cation channel N1 (TRPN1/NompC), Danio rerio; HEK293 zebrafish TRPN1-YFP, Fluo-8 calcium fluorescence; 100% = response to 87 µM carbachol; actives 0.18% (n = 220,000);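 active = activation above its plate's cutoff, the mean activation of test wells on that plate plus 3 SD, cut at about 19% in these data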;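 note: 0% = DMSO alone and 100% = 87 µM carbachol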
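System: zebrafish TRPN1-YFP in HEK293 cells / Dosing: 3 µM single point / Timing: dye loading 1 h at 37 °C, then 30 min room temperature / Signal: Fluo-8 calcium fluorescence, excitation 470-495 nm, emission 515-575 nm / Read-out basis: percent activation from peak over basal fluorescence ratio, control-normalized / Control set: high carbachol 87 µM, low DMSO alone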
TRPML3 ag: human TRPML3 channel agonists, primary screen, cell-based, HEK293 TRPML3-YFP, Fluo-8 calcium fluorescence, 3 µM. Mucolipin-3 (Homo sapiens), Q8TDD5. 100% = the carbachol control signal. activation, % at 3 µM. actives 0.29% (n = 220,000). AID 1448, 2008;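 active = activation above its plate's cutoff, the mean activation of the plate's test wells plus 3 SD, cut at about 12% in these data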;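 note: 0% = DMSO only wells and 100% = carbachol wells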
Target sequence (Q8TDD5 whole entry, looked up): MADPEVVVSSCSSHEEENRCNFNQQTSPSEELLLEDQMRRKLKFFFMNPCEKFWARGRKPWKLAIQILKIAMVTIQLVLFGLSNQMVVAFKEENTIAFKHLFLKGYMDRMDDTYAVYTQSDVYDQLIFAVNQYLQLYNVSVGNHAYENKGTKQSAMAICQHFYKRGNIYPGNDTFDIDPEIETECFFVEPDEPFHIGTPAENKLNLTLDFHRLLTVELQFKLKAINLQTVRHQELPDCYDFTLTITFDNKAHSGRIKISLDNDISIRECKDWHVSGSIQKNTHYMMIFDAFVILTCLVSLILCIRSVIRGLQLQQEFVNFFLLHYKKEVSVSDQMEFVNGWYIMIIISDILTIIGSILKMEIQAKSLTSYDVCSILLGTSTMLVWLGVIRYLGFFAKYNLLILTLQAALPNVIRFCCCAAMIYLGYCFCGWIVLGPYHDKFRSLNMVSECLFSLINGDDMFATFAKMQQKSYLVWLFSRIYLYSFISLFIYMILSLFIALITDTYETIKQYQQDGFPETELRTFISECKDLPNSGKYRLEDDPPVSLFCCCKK
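Test system – HEK293 line with stable expression of human TRPML3-YFP channel · Control set – carbachol 87 µM final as high control (100%), DMSO as low control (0%) · Signal – Fluo-8 calcium dye fluorescence, ex 470-495, em 515-575 nm · Incubation – 1-h 37 °C dye load, 5-s basal, 120-s post-compound reads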
CHO-K1 Ca antag: counter-screen for M1 antagonists: effect in parental CHO-K1 cells; ATP-induced calcium, Fluo-8 fluorescence; actives 0.6% (n = 360,000); inhibition, % at 3 µM;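 active = inhibition above a per-plate cutoff, the plate's mean sample inhibition plus 3 SD, cut at about 24% in these data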;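 note: 0% = DMSO plus EC80 ATP and 100% = DMSO alone without ATP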
CHO-K1 Ca PAM: nonselective calcium activators in parental CHO-K1 cells, primary screen, counter-screen for M1 PAM project, cell-based, Fluo-8 calcium fluorescence, full deck, 1536-well. activation, % at 3 µM. ATP EC20; 0% at ATP EC20, 100% at ATP max. actives 0.02% (n = 360,000);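 active = activation above the run cutoff, the mean activation of all test compounds plus 3 SD, cut at about 40% in these data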;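 note: peak over basal fluorescence ratio in a 140 s read after ATP addition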
Numbers without * were called inactive; / = not tested or not shown. Sampled rows, rich in hits. Any-hit rate of the full collection: about 1.2%.

SMILES | M1 ag parental | zfTRPN1 agonist | TRPML3 ag | CHO-K1 Ca antag | CHO-K1 Ca PAM
COc1ccc(C(C)=O)cc1COC(=O)CNC(=O)c1ccc(Cl)cc1 | 11 | 0 | 0 | 29* | -14
C[C@H](CO)N1C[C@H](C)[C@@H](CN(C)CC2CC2)Oc2c(NC(=O)C3CC3)cccc2C1=O | 0 | / | / | -5 | -1
Cc1cc(C(=O)NC2CCCc3c2cnn3-c2cccc(C)c2C)n(C)n1 (centres undefined) | 13 | / | / | 30* | -20
CCOc1ccc(CCNC(=O)CSc2nnnn2C)cc1OCC | 16* | 0 | 0 | 1 | 15
CCN1/C(=C/c2ccc3ccccc3[n+]2CCCS(=O)(=O)[O-])C=Cc2cc(C)ccc21 | 0 | / | / | 1 | -10
Nc1[nH]c(C(=O)c2ccccc2)c(-c2ccccc2C(F)(F)F)c1C(=O)NCCc1cccs1 | 0 | / | / | -21 | 12
COc1ccc(Nc2sc(C(=O)c3ccc(Cl)cc3)c(N)c2C(=O)Nc2ccccc2OC)cc1 | 20* | 12 | 11 | 32* | 13
O=C1N/C(=N\S(=O)(=O)c2ccccc2)S/C1=C\c1cc([N+](=O)[O-])ccc1O | 19* | / | / | 4 | -6
CN(Cc1ccccc1)S(=O)(=O)c1ccc(N2CCCC2=O)cc1 | 16* | / | / | 23 | 1
Cc1ccc2nc(SCc3nc4ccccc4c(=O)[nH]3)[nH]c2c1 | 1 | 0 | 0 | 29* | -16
Fc1ccccc1CCNc1c2c(nc3ncnn13)CCCC2 | 12 | 2 | 1 | -7 | -4
CCOC(=O)C1CCCN(C(=O)c2sc(-c3ccccc3)nc2C)CC1 (centres undefined) | 2 | / | / | -15 | 19
N#Cc1cccc(-c2csc(C(O)c3ccc(F)cc3)n2)c1 (centres undefined) | 1 | / | / | -1 | -8
O=C(CN1C(=O)C(c2ccc(F)cc2)=NC12CCCC2)Nc1ccc(F)cc1 | 3 | 7 | 2 | 36* | -1
COc1cccc(NC(=O)Nc2ccc(C(C)(C)C)cc2)c1 | 19* | 10 | 3 | 46* | -15
COc1ccc(NC(=O)c2sc(=O)n(Cc3cccc(C(F)(F)F)c3)c2C)cc1OC | 1 | / | / | -3 | 11
CCOC(=O)C1=C(Cc2ccc(OC)cc2)C(=O)c2ccccc2C1=O | 15* | 3 | 2 | 25* | -2
CCc1nc2ccc(C(=O)N(CC)CCN(C)C)cn2c1N(C)C(=O)C1CCCCC1 | 0 | / | / | 6 | -6
Cc1ccc(C)c(C(O)c2ncc(-c3ccc(C(F)(F)F)cc3)[nH]2)c1 (centres undefined) | 0 | / | / | 4 | -6
Cc1ccc(C)c(NC(=O)c2ccccc2NS(=O)(=O)c2cc([N+](=O)[O-])ccc2C)c1 | 14 | 27* | 18* | 14 | -5
O=C(NCCc1ccccc1)C(=O)NCC1OCCN1S(=O)(=O)c1ccc2c(c1)OCCO2 (centres undefined) | 19* | / | / | 0 | 3
OCCC1CN(Cc2nc(-c3ccccc3)cs2)CCN1CCc1ccccc1 (centres undefined) | 16* | 1 | 1 | 2 | 14
CSc1nc(Oc2ccc(F)cc2F)cc(C(F)(F)F)n1 | 0 | 2 | 1 | 26* | 0
Cc1ccc(CN2CCC[C@]3(N[C@H](c4ccc(C)cc4)[C@@H]4C(=O)N(Cc5ccccc5)C(=O)[C@@H]43)C2=O)cc1 | 2 | / | / | -8 | 11
CC(C)(C)c1ccc(C(=O)NC(=S)NNC(=O)c2cccs2)cc1 | 85* | 19* | 5 | 10 | -16
SMILES | M1 ag parental | zfTRPN1 agonist | TRPML3 ag | CHO-K1 Ca antag | CHO-K1 Ca PAM
COc1ccc(CNC(=O)c2ccc(N(C)S(=O)(=O)c3ccc(C)cc3)cc2)cc1 | 0 | / | / | 25* | -11
O=S(=O)(NCCS(=O)(=O)N1CCN(c2ccc(F)cc2)CC1)c1ccccc1 | 3 | / | / | 9 | 3
N#CC1=C(N)C2=C(N3CCCCC3)CCCC2C1(C#N)C#N (centres undefined) | 0 | 0 | 0 | -16 | 20
COc1ccc(C(=O)C=Cc2ccc3c(c2)OCO3)cc1OC | 1 | / | / | -9 | 9
O=C(Nc1cccc2c1CCCC2)c1cc(C2CCCCN2S(=O)(=O)c2cccs2)on1 (centres undefined) | 2 | / | / | -14 | 9
CC(O)CN(CC(C)O)c1ccc2c(c1)Cc1cc([N+](=O)[O-])ccc1-2 (centres undefined) | 174* | / | / | 60* | -20
CC(C)NC(=O)N(C)C[C@H]1Oc2ncc(Br)cc2C(=O)N([C@H](C)CO)C[C@@H]1C | 0 | / | / | -25 | 29
COc1cccc(C2CC(c3cccs3)=NN2C(=O)CSC2=NN3CCCC(=O)N=C3S2)c1OC (centres undefined) | 1 | 1 | -1 | 24* | -2
C/C=C(/C)C(=O)OC1CC(C)(C)C[C@H]2C3=CC[C@@H]4[C@@]5(C)CCC(O[C@@H]6O[C@@H](C(=O)O)[C@@H](O)C(O[C@@H]7OC[C@H](O)[C@@H](O)[C@@H]7O[C@@H]7OC(CO)C(O)[C@@H](O)[C@@H]7O)C6O[C@@H]6OC(CO)C(O)C(O)C6O)[C@@](C)(CO)[C@@H]5CC[C@]4(C)[C@]3(C)CC(O)[C@@]12CO (some centres undefined) | 67* | / | / | 49* | -22
CC1(C(=O)NS(=O)(=O)c2ccccc2Cl)CCN1C(=O)c1ccccc1 (centres undefined) | 1 | / | / | -10 | 11
CCCCNc1c(CC(C)C)nc2nc(C)cc(C)n12 | -1 | / | / | 25* | -9
NC(=O)c1ccsc1NC(=O)COC(=O)Cc1ccc(F)cc1 | 17* | / | / | 14 | -8
CCN(CC)c1ccc2cc(C(C)=O)c(=O)oc2c1 | 8 | 9 | 10 | -2 | 9
Cc1[nH]ccc2cc3nc4ccccc4c3cc12 | 0 | / | / | 14 | -7
CCOC(=O)C1(CCc2ccccc2)CCN(C(=O)C2CCOCC2)CC1 | 0 | -1 | 1 | 25* | -17
CCOc1ccc(N/C(N)=N/c2nc(C)cc(C)n2)cc1 | 17* | / | / | 8 | -4
CCOC(=O)c1sc(NC(=O)Nc2ccccc2)cc1C | 17* | 10 | 7 | 29* | 0
CCCCOc1ccc(C(=O)OCC(=O)Nc2cc(C)on2)cc1 | 3 | 94* | 88* | -15 | 17
O=C(Nc1cccc(F)c1)C1CCN(c2nnnn2-c2ccccc2)CC1 | 2 | 2 | 0 | 28* | -7
Cn1c2ccccc2c2n[nH]c(=O)nc21 | 0 | 3 | 1 | -8 | 15
CNC(=O)Nc1cccc(-c2ccnc(C)n2)c1 | 20* | 2 | 1 | -2 | -2
Cc1nc2sccn2c(=O)c1S(=O)(=O)N1CCN(c2ccccc2F)CC1 | 5 | / | / | 7 | 5
COc1cc(CNC(=O)Nc2nnc([C@H]3C[C@H](O)[C@@H](CO)O3)s2)cc(OC)c1OC | 0 | / | / | -9 | 9
COc1ccc(NC(=O)c2cccc(N3C(=O)C4C5C=CC(C6CC56)C4C3=O)c2)cc1 (centres undefined) | 15* | / | / | 8 | -19
O=[N+]([O-])c1ccc(N2CCN(C(=S)Nc3ccc(F)cc3)CC2)cc1 | 12 | 1 | 1 | 19 | -7
CCc1ccc([C@@H]2CC(=O)[C@@H]3CN(S(=O)(=O)c4ccccc4)[C@H](c4ccc(OC)cc4)C[C@@H]3N2S(=O)(=O)c2ccc(C)cc2)cc1 | 0 | / | / | 22 | 2
CCCCN(C)c1c(C)nc2ccc(C(=O)NCCOc3ccc(OC)cc3)cn12 | 14 | / | / | 30* | -14
CC1(C(=O)NS(=O)(=O)c2ccccc2Cl)CCN1C(=O)COc1ccc(Cl)cc1 (centres undefined) | 3 | / | / | 1 | 13
Cc1ccc(NC(=O)CSc2nnc(CNC(=O)c3c(F)cccc3Cl)o2)cc1 | 0 | -1 | 0 | 26* | -6
COc1ccc(CCNC(=O)C2CCC(=O)N(CCc3ccc(OC)cc3)C2)cc1 (centres undefined) | 1 | / | / | 5 | -11
